pIC50: −log10 of the molar value. ≈ marks a conversion by molar mass, not a printed value.
Key:
Pseudomonas aeruginosa [1] = experiment: Antibacterial activity against Pseudomonas aeruginosa ATCC 27853 assessed as growth inhibition incubated for 18 hrs by broth dilution method; type: functional; conditions: ATCC 27853, 18 h
How it was run: (§1)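 Broth microdilution following CA-SFM recommendations. Inoculum was 10^5 CFU in Mueller-Hinton broth with two-fold serial drug dilutions. Plates were incubated 18 h at 37 °C. MIC was the lowest concentration giving complete inhibition of visible growth. Values are means, n = 3.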

Escherichia coli = experiment: Antibacterial activity against Escherichia coli ATCC 25922 assessed as growth inhibition incubated for 18 hrs by broth dilution method; type: functional; conditions: ATCC 25922, 18 h; how it was run: as §1
Candida albicans = experiment: Antifungal activity against Candida albicans ATCC 90028 assessed as growth inhibition incubated for 36 hrs by resazurin dye based assay; type: functional; conditions: ATCC 90028, 36 h
How it was run: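 Yeast was grown 3 days on YPD agar at 30 °C. Colonies were suspended and diluted in YNB broth to 2.5×10^3 CFU/mL, then added to two-fold compound dilutions (0.008–32 μg/mL final), in duplicate. Plates stood 36 h at 35 °C without shaking. Means, n = 2.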

[2] = Hemolytic activity against Sprague-Dawley rat RBC assessed as release of hemoglobin at 50 uM incubated for 1 hr relative to control; type: ADME, cell-based, Erythrocyte; conditions: red blood cells (erythrocytes), read-out: Activity
How it was run: (§2)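 Fresh Sprague-Dawley rat erythrocytes were washed in saline and resuspended at 2% v/v. Cells were incubated with compound in DMSO/PBS for 1 h at 37 °C, then centrifuged at 200 g, and supernatant absorbance read at 540 nm. Results were normalised to DMSO/PBS (0%) and 0.1% Triton X-100 (100%). Single-point testing used 50 μM; HC50 came from 10-point curves. Means of three experiments.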

[3] = Hemolytic activity against Sprague-Dawley rat RBC assessed as release of hemoglobin incubated for 1 hr; type: ADME, cell-based, Erythrocyte; conditions: red blood cells (erythrocytes); how it was run: as §2
Acinetobacter baumannii [4] = experiment: Antibacterial activity against Acinetobacter baumannii ATCC 19606 assessed as growth inhibition incubated for 18 hrs by resazurin dye based assay; type: functional; conditions: ATCC 19606 = CIP 70.34 = JCM 6841, 18 h
How it was run: (§3)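 Overnight cultures were diluted 40-fold in MHB and grown 1.5–2 h at 37 °C to mid-log phase. Cells were added at 5×10^5 CFU/mL final to two-fold compound dilutions (0.008–32 μg/mL final), in duplicate, for 18 h at 37 °C. Resazurin (0.001% final) was added for 2 h and MIC read by eye. Means, n = 2.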

[5] = Cytotoxicity against human HEK293 cells measured after 20 hrs by resazurin dye based fluorescence assay; type: cell-based
How it was run: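 HEK293 cells, 5,000/well in DMEM with 10% FBS, were exposed to compound for 20 h at 37 °C, 5% CO2. Resazurin (100 μM final) was added for 3 h, then fluorescence read at ex 560/em 590. Signal was normalised to tamoxifen (74 μg/mL, 0%) and untreated growth (100%), and CC50 came from dose-response fitting. Top dose 32 μg/mL. Means, n = 2.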

Staphylococcus aureus = experiment: Antibacterial activity against Staphylococcus aureus ATCC 25923 assessed as growth inhibition incubated for 18 hrs by broth dilution method; type: functional; conditions: ATCC 25923, 18 h; how it was run: as §1
Cryptococcus neoformans = experiment: Antifungal activity against Cryptococcus neoformans ATCC 208821 assessed as growth inhibition incubated for 36 hrs by resazurin dye based assay; type: functional; conditions: ATCC 208821, 36 h
How it was run: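 Cryptococcus was grown 3 days on YPD agar at 30 °C, suspended, and diluted in YNB broth to 2.5×10^3 CFU/mL. Cells were exposed to 0.008–32 μg/mL compound (final), in duplicate, for 36 h at 35 °C without shaking. Resazurin (0.006% final) was added for a further 3 h. MIC was read from absorbance at OD570–600. Means, n = 2.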

Klebsiella pneumoniae [6] = experiment: Antibacterial activity against Klebsiella pneumoniae ATCC 700603 assessed as growth inhibition incubated for 18 hrs by resazurin dye based assay; type: functional; conditions: Klebsiella pneumoniae, 700603, 18 h; how it was run: as §3
L6 = experiment: Cytotoxicity against rat L6 cells measured after 72 hrs by alamar blue assay; type: cell-based; conditions: L6, 72 h
How it was run: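 Rat L6 myoblasts, 4×10^4/well in RPMI 1640 with L-glutamine and 10% FBS, received seven 3-fold dilutions (90 to 0.123 μg/mL) for 72 h. Alamar Blue was added for 2 h and fluorescence read at ex 536/em 588 nm. Podophyllotoxin served as reference. Means, n = 2.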

Pseudomonas aeruginosa [7] = experiment: Potentiation of doxycycline-induced antibacterial activity against Pseudomonas aeruginosa ATCC 27853 assessed as concentration required to restore 2 ug/ml doxycycline activity measured after 18 hrs; type: functional
How it was run: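 Inoculum was 5×10^5 CFU in MHB with two-fold serial dilutions of adjuvant plus fixed doxycycline at 2 μg/mL. […] Repeated independently in triplicate.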

[8] = tested on: Staphylococcus intermedius; experiment: Antibacterial activity against Staphylococcus intermedius 1051997 assessed as growth inhibition incubated for 18 hrs by broth dilution method; type: functional; conditions: Staphylococcus intermedius, 1051997, 18 h; how it was run: as §1
Klebsiella pneumoniae [9] = experiment: Antibacterial activity against Klebsiella pneumoniae ATCC 13443 assessed as growth inhibition; type: functional
Acinetobacter baumannii [10] = experiment: Antibacterial activity against Acinetobacter baumannii AYE assessed as growth inhibition; type: functional

With `O=C(NCCCNCCCCNCCCNC(=O)C(=O)c1c[nH]c2cc(Br)c(Br)cc12)C(=O)c1c[nH]c2cc(Br)c(Br)cc12.O=C(O)C(F)(F)F.O=C(O)C(F)(F)F` the MIC (Pseudomonas aeruginosa [1]) was 100 µM, the MIC (Escherichia coli) was 50 µM and the MIC (Candida albicans) was > 29.4 µM. For the same compound, the hemolysis at 1 h, 50 µM [2] was 88.7%, the HC50 at 1 h [3] was 17 µM and the MIC (Acinetobacter baumannii [4]) was > 29.4 µM. The CC50 at 20 h [5] was 1.62 µM, the MIC (Staphylococcus aureus) was 25 µM and the MIC (Cryptococcus neoformans) was 3.65 µM. For the same compound, the MIC (Klebsiella pneumoniae [6]) was > 29.4 µM, the pIC50 (L6) was 5.22 and the Activity (Pseudomonas aeruginosa [7]) was 25 µM.

For `O=C(N[C@H](CO)[C@H](O)c1ccc([N+](=O)[O-])cc1)C(Cl)Cl` [CHLORAMPHENICOL], the MIC (Pseudomonas aeruginosa [1]) was > 200 µM, the MIC (Escherichia coli) was > 200 µM and the MIC [8] was 3 to 6 µM (≈ 0.969 to 1.94 µg/mL). The MIC (Klebsiella pneumoniae [9]) was 50 µM (≈ 16.2 µg/mL), the MIC (Staphylococcus aureus) was 1.5 to 3 µM (≈ 0.485 to 0.969 µg/mL) and the MIC (Acinetobacter baumannii [10]) was > 200 µM.

With `O=C(NCCCNCCCCNCCCNC(=O)C(=O)c1c[nH]c2ccccc12)C(=O)c1c[nH]c2ccccc12` the MIC (Pseudomonas aeruginosa [1]) was > 100 µM, the MIC (Escherichia coli) was > 100 µM and the MIC (Candida albicans) was > 41.4 µM. For the same compound, the MIC [8] was > 100 µM, the hemolysis at 1 h, 50 µM [2] was 0% and the MIC (Acinetobacter baumannii [4]) was > 41.4 µM. For the same compound, the CC50 at 20 h [5] was > 41.5 µM, the MIC (Staphylococcus aureus) was > 100 µM and the MIC (Cryptococcus neoformans) was 10.3 µM (≈ 5.61 µg/mL). The MIC (Klebsiella pneumoniae [6]) was > 41.4 µM, the pIC50 (L6) was 4.22 and the Activity (Pseudomonas aeruginosa [7]) was >50 µM.

With `O=C(NCCCNCCCCNCCCNC(=O)C(=O)c1c[nH]c2cc(F)ccc12)C(=O)c1c[nH]c2cc(F)ccc12.O=C(O)C(F)(F)F.O=C(O)C(F)(F)F` the MIC (Pseudomonas aeruginosa [1]) was > 200 µM, the MIC (Escherichia coli) was > 200 µM and the MIC (Candida albicans) was > 39.6 µM. The MIC [8] was > 200 µM, the hemolysis at 1 h, 50 µM [2] was 0.3% and the MIC (Acinetobacter baumannii [4]) was > 39.6 µM. For the same compound, the CC50 at 20 h [5] was 12.5 µM, the MIC (Staphylococcus aureus) was 100 µM and the MIC (Cryptococcus neoformans) was 19.8 µM. The MIC (Klebsiella pneumoniae [6]) was > 39.6 µM, the pIC50 (L6) was 4.16 and the Activity (Pseudomonas aeruginosa [7]) was 25 µM.

With `COC(=O)c1ccc2[nH]cc(C(=O)C(=O)NCCCNCCCCNCCCNC(=O)C(=O)c3c[nH]c4ccc(C(=O)OC)cc34)c2c1.O=C(O)C(F)(F)F.O=C(O)C(F)(F)F` the MIC (Pseudomonas aeruginosa [1]) was 200 µM, the MIC (Escherichia coli) was 200 µM and the MIC (Candida albicans) was > 36 µM. The MIC [8] was 6.25 µM, the hemolysis at 1 h, 50 µM [2] was 0% and the MIC (Acinetobacter baumannii [4]) was > 36 µM. For the same compound, the CC50 at 20 h [5] was > 36 µM, the MIC (Staphylococcus aureus) was 100 µM and the MIC (Cryptococcus neoformans) was > 36 µM. For the same compound, the MIC (Klebsiella pneumoniae [6]) was > 36 µM, the pIC50 (L6) was 4.38 and the Activity (Pseudomonas aeruginosa [7]) was 25 µM.

From ChEMBL document CHEMBL4311975, “Exploration of the antibiotic potentiating activity of indolglyoxylpolyamines” (Eur J Med Chem, 2019)
